Test results from ChEMBL document CHEMBL1926588, “Sulfur and selenium derivatives of quinazoline and pyrido[2,3-d]pyrimidine: synthesis and study of their potential cytotoxic activity in vitro” (Eur J Med Chem, 2012).

Legend:
MCF7 [1] = experiment: Cell cycle arrest in human MCF7 cells assessed as accumulation at subG1 phase at 15 uM after 12 hrs by propidium iodide staining-based flow cytometric analysis (reference value: 2.17 +/- 0.24%); assay type: functional
MCF7 [2] = experiment: Induction of apoptosis in human MCF7 cells assessed as cell death at 15 uM after 24 hrs by TUNEL analysis (reference value: 5.13 +/- 4.32%); assay type: functional
MCF7 [3] = experiment: Cell cycle arrest in human MCF7 cells assessed as accumulation at G0/G1 phase at 15 uM after 24 hrs by propidium iodide staining-based flow cytometric analysis (reference value: 51.83 +/- 5.64%); assay type: functional
MCF7 [4] = experiment: Induction of apoptosis in human MCF7 cells assessed as cell death at 1 uM after 24 hrs by TUNEL analysis (reference value: 6.12 +/- 1.61%); assay type: functional
[5] = Cytotoxicity against human HTB-54 cells after 72 hrs by MTT assay; assay type: functional; conditions: HTB-54, 72 h; for CC50: read-out: LC50 (the source's name)
Procedure, shortened: (§1)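 MTT read-out after 72 h exposure at 37 °C in humidified 5% CO2, with five concentrations between 0.01 and 100. GI50 is 50% growth reduction versus untreated controls, TGI is complete growth inhibition, and LC50 is the concentration killing 50% of cells. Minimum three independent experiments.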

MCF7 [6] = experiment: Induction of apoptosis in human MCF7 cells assessed as cell death at 10 uM after 12 hrs by TUNEL analysis (reference value: 6.02 +/- 0.85%); assay type: functional
MCF7 [7] = experiment: Induction of apoptosis in human MCF7 cells assessed as cell death at 10 uM after 4 hrs by TUNEL analysis (reference value: 5.85 +/- 5.21%); assay type: functional
HT-29 = experiment: Cytotoxicity against human HT-29 cells after 72 hrs by MTT assay; assay type: functional; conditions: HT-29, 72 h; for CC50: read-out: LC50 (the source's name); procedure, shortened: as §1
MCF7 [8] = experiment: Cell cycle arrest in human MCF7 cells assessed as accumulation at subG1 phase at 15 uM after 4 hrs by propidium iodide staining-based flow cytometric analysis (reference value: 5.90 +/- 1.36%); assay type: functional
MCF7 [9] = experiment: Induction of apoptosis in human MCF7 cells assessed as cell death at 10 uM after 24 hrs by TUNEL analysis (reference value: 9.82 +/- 2.62%); assay type: functional
MCF7 [10] = experiment: Cell cycle arrest in human MCF7 cells assessed as accumulation at G0/G1 phase at 15 uM after 12 hrs by propidium iodide staining-based flow cytometric analysis (reference value: 57.34 +/- 1.64%); assay type: functional
[11] = Cytotoxicity against human BEAS2B cells after 72 hrs by MTT assay; assay type: cell-based, BEAS-2B; conditions: for GI50 at 72 h: BEAS2B cells; for LC50 / TGI: beas-2b, 72 h; procedure, shortened: as §1
MCF7 [12] = experiment: Cell cycle arrest in human MCF7 cells assessed as accumulation at G0/G1 phase at 15 uM after 4 hrs by propidium iodide staining-based flow cytometric analysis (reference value: 49.38 +/- 4.74%); assay type: functional
MCF7 [13] = experiment: Cell cycle arrest in human MCF7 cells assessed as accumulation at G2/M phase at 15 uM after 4 hrs by propidium iodide staining-based flow cytometric analysis (reference value: 21.60 +/- 5.37%); assay type: functional
MCF7 [14] = experiment: Induction of apoptosis in human MCF7 cells assessed as cell death at 5 uM after 24 hrs by TUNEL analysis (reference value: 9.28 +/- 1.71%); assay type: functional
CCRF-CEM = experiment: Cytotoxicity against human CCRF-CEM cells after 72 hrs by MTT assay; assay type: functional; conditions: for CC50: read-out: LC50 (the source's name); procedure, shortened: as §1
MCF7 [15] = experiment: Induction of apoptosis in human MCF7 cells assessed as cell death at 20 uM after 24 hrs by TUNEL analysis (reference value: 9.56 +/- 1.38%); assay type: functional
MCF7 [16] = experiment: Cell cycle arrest in human MCF7 cells assessed as accumulation at G2/M phase at 15 uM after 12 hrs by propidium iodide staining-based flow cytometric analysis (reference value: 22.11 +/- 3.86%); assay type: functional
[17] = Cytotoxicity against human 184B5 cells after 72 hrs by MTT assay; assay type: cell-based; conditions: for GI50 at 72 h: 184B5 cells; for LC50 / TGI: 184b5, 72 h; procedure, shortened: as §1
MCF7 [18] = experiment: Cell cycle arrest in human MCF7 cells assessed as accumulation at S phase at 15 uM after 24 hrs by propidium iodide staining-based flow cytometric analysis (reference value: 12.39 +/- 1.54%); assay type: functional
MCF7 [19] = experiment: Cell cycle arrest in human MCF7 cells assessed as accumulation at S phase at 15 uM after 4 hrs by propidium iodide staining-based flow cytometric analysis (reference value: 19.09 +/- 4.54%); assay type: functional
[20] = Permeability of the compound across human Caco2 cells; assay type: ADME, cell-based; conditions: Caco-2, read-out: permeability
MCF7 [21] = experiment: Induction of apoptosis in human MCF7 cells assessed as cell death at 10 uM after 48 hrs by TUNEL analysis (reference value: 4.23 +/- 1.99%); assay type: functional
MCF7 [22] = experiment: Cell cycle arrest in human MCF7 cells assessed as accumulation at subG1 phase at 15 uM after 24 hrs by propidium iodide staining-based flow cytometric analysis (reference value: 2.93 +/- 0.54%); assay type: functional
MCF7 [23] = experiment: Cytotoxicity against human MCF7 cells after 72 hrs by MTT assay; assay type: functional; conditions: MCF7, 72 h; procedure, shortened: as §1
MCF7 [24] = experiment: Cell cycle arrest in human MCF7 cells assessed as accumulation at G2/M phase at 15 uM after 24 hrs by propidium iodide staining-based flow cytometric analysis (reference value: 32.37 +/- 7.73%); assay type: functional
MCF7 [25] = experiment: Cell cycle arrest in human MCF7 cells assessed as accumulation at S phase at 15 uM after 12 hrs by propidium iodide staining-based flow cytometric analysis (reference value: 17.07 +/- 4.00%); assay type: functional
MCF7 [26] = experiment: Selectivity ratio of GI50 for human 184B5 cells to GI50 for human MCF7 cells
Procedure, shortened: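 Selectivity ratio is GI50 on non-tumoral 184B5 mammary cells divided by GI50 on MCF-7. Both come from the 72 h MTT assay. Ratio 3–6 means moderate selectivity, >6 high, and otherwise non-selective.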

| Structure (SMILES) | Activity (MCF7 [1]) [%] | Activity (MCF7 [2]) [%] | Activity (MCF7 [3]) [%] | Activity (MCF7 [4]) [%] | GI50 [5] [µM] | TGI [5] [µM] | CC50 [5] [µM] | Activity (MCF7 [6]) [%] | Activity (MCF7 [7]) [%] | GI50 (HT-29) [µM] | TGI (HT-29) [µM] | CC50 (HT-29) [µM] | Activity (MCF7 [8]) [%] | Activity (MCF7 [9]) [%] | Activity (MCF7 [10]) [%] | GI50 at 72 h [11] [µM] | LC50 [11] [µM] | TGI [11] [µM] | Activity (MCF7 [12]) [%] | Activity (MCF7 [13]) [%] | further results |
| --- | --- | --- | --- | --- | --- | --- | --- | --- | --- | --- | --- | --- | --- | --- | --- | --- | --- | --- | --- | --- | --- |
| CSc1ccc(CNc2nc(SC)nc3ncccc23)cc1 | 2.24 | 23.95 | 52.91 | 3.4 | 3.28 | 14.8 | 63.6 | 11.51 | 5.26 | 4.32 | 7.03 | 8.75 | 3.88 | 25.95 | 55.42 | 0.6 | 8.47 | 3.77 | 50.42 | 23.88 | Activity (MCF7 [14]): 13.7%; GI50 (CCRF-CEM): 5.35 µM; TGI (CCRF-CEM): 16.8 µM; CC50 (CCRF-CEM): 59 µM; Activity (MCF7 [15]): 22.63%; Activity (MCF7 [16]): 22.99%; GI50 at 72 h [17]: 0.19 µM; LC50 [17]: 5.64 µM; TGI [17]: 1.14 µM; Activity (MCF7 [18]): 11.04%; Activity (MCF7 [19]): 18.02%; Papp [20]: 4.4 ×10⁻⁶ cm/s; Activity (MCF7 [21]): 11.66%; Activity (MCF7 [22]): 2.97%; GI50 (MCF7 [23]): 0.05 µM; LC50 (MCF7 [23]): 9.13 µM; TGI (MCF7 [23]): 4.37 µM; Activity (MCF7 [24]): 30.2%; Activity (MCF7 [25]): 19.35% |
| CCCCC[Se]c1nc(NCc2ccccc2)c2ccccc2n1 | 2.13 | 24.88 | 46.97 | 3.84 | 37.7 | 81.1 | > 100 | 13.39 | 8.11 | 72.7 | > 100 | > 100 | 4.42 | 30.13 | 55.3 | 44.1 | > 100 | > 100 | 46.24 | 28.5 | RatioGI50 (MCF7 [26]): 1418; Activity (MCF7 [14]): 14.37%; GI50 (CCRF-CEM): 34.5 µM; TGI (CCRF-CEM): 72.5 µM; CC50 (CCRF-CEM): > 100 µM; Activity (MCF7 [15]): 30.95%; Activity (MCF7 [16]): 25.83%; GI50 at 72 h [17]: 70.9 µM; LC50 [17]: > 100 µM; TGI [17]: > 100 µM; Activity (MCF7 [18]): 12.2%; Activity (MCF7 [19]): 16.66%; Papp [20]: 5.6 ×10⁻⁶ cm/s; Activity (MCF7 [21]): 14.91%; Activity (MCF7 [22]): 3.28%; GI50 (MCF7 [23]): 0.05 µM; LC50 (MCF7 [23]): 99.4 µM; TGI (MCF7 [23]): 47.1 µM; Activity (MCF7 [24]): 34.79%; Activity (MCF7 [25]): 17.01% |
